Laboratory results as given in ChEMBL document CHEMBL4425133, “Discovery and Pharmacokinetic and Pharmacological Properties of the Potent and Selective MET Kinase Inhibitor 1-{6-[6-(4-Fluorophenyl)-[1,2,4]triazolo[4,3-b]pyridazin-3-ylsulfanyl]benzothiazol-2-yl}-3-(2-morpholin-4-ylethyl)urea (SAR125844)” (J Med Chem, 2016).
Converted amounts (≈) assume the structure as drawn.

Key:
[1] = target: Hepatocyte growth factor receptor (Homo sapiens, UniProt P08581, Y1230H); assay: Inhibition of phosphorylated MET Y1230H mutant (unknown origin) pre-incubated for 30 mins before biotinylated poly(glutamate-alanine-tyrosine) peptide addition and measured after 5 mins by HTRF assay
[2] = Lipophilicity, log D of the compound by HPLC method; format: physicochemical
[3] = target: Hepatocyte growth factor receptor (Homo sapiens, UniProt P08581, L1195V); assay: Inhibition of phosphorylated MET L1195V mutant (unknown origin) pre-incubated for 30 mins before biotinylated poly(glutamate-alanine-tyrosine) peptide addition and measured after 5 mins by HTRF assay
[4] = target: Hepatocyte growth factor receptor (Homo sapiens, UniProt P08581, M1250T); assay: Inhibition of phosphorylated MET M1250T mutant (unknown origin) pre-incubated for 30 mins before biotinylated poly(glutamate-alanine-tyrosine) peptide addition and measured after 5 mins by HTRF assay
[5] = target: T1, Hepatocyte growth factor receptor (Homo sapiens, UniProt P08581); assay: Inhibition of phosphorylated MET in human MKN45 cells assessed as reduction in pMET Y1230/1234/1235 level incubated for 1 hr by ELISA; format: cell-based
Outline: (§1)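 MKN-45 is a MET-amplified human gastric tumour cell line.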

[6] = system: MKN-45; assay: Antiproliferative activity against human MKN45 cells assessed as reduction in [14C]-thymidine incorporation incubated for 96 hrs by beta counting method; format: functional, cell-based; conditions: MKN-45, 96 h; outline: as §1
[7] = Equilibrium solubility in phosphate buffer in absence of 10% Labrasol at pH 7.4; format: physicochemical
[8] = Equilibrium solubility in phosphate buffer in presence of 10% Labrasol at pH 7.4; format: physicochemical; conditions: phosphate buffer with 10% Labrasol
[9] = target: T1, Hepatocyte growth factor receptor; assay: Inhibition of wild type phosphorylated MET (unknown origin) pre-incubated for 30 mins before biotinylated poly(glutamate-alanine-tyrosine) peptide addition and measured after 5 mins by HTRF assay
[10] = target: T2, Cytochrome P450 3A4 (Homo sapiens, UniProt P08684); assay: Mechanism based time dependent inhibition of human recombinant CYP3A4 co-expressed with human P450 reductase and human b5 reductase assessed as reduction in 7-Hydroxyquinoline production using 7-benzyloxyquinoline as substrate and NADPH measured every 3 mins for 15 mins by fluorimetry; format: ADME; conditions: recombinant enzyme, 0.25 h
[11] = Drug metabolism in human hepatic microsomes at 5 uM incubated for 20 mins in presence of NADPH by liquid chromatography-tandem mass spectrometry; format: ADME, Microsome; conditions: liver microsomes, read-out: Drug metabolism
[12] = target: T2, Cytochrome P450 3A4; assay: Inhibition of human recombinant CYP3A4 co-expressed with human P450 reductase and human b5 reductase assessed as reduction in 7-Hydroxyquinoline production using 7-benzyloxyquinoline as substrate and NADPH incubated for 15 mins by fluorimetry; format: ADME
[13] = Apparent permeability from apical to basolateral side in human Caco2/TC7 cells at 20 uM by liquid chromatography-tandem mass spectrometry; conditions: Caco-2
[14] = target: T1, Hepatocyte growth factor receptor; assay: Binding affinity to MET (unknown origin) by isothermal titration calorimetry
[15] = target: Cyclin-dependent kinase 9 (Homo sapiens, UniProt P50750); assay: Inhibition of CDK9 (unknown origin)
[16] = target: Tubulin; assay: Binding affinity to tubulin (unknown origin); format: protein-complex assay, Homo sapiens
[17] = Oral bioavailability in mouse; format: ADME, organism-based; conditions: in vivo

T1 sequence (P08581 whole entry): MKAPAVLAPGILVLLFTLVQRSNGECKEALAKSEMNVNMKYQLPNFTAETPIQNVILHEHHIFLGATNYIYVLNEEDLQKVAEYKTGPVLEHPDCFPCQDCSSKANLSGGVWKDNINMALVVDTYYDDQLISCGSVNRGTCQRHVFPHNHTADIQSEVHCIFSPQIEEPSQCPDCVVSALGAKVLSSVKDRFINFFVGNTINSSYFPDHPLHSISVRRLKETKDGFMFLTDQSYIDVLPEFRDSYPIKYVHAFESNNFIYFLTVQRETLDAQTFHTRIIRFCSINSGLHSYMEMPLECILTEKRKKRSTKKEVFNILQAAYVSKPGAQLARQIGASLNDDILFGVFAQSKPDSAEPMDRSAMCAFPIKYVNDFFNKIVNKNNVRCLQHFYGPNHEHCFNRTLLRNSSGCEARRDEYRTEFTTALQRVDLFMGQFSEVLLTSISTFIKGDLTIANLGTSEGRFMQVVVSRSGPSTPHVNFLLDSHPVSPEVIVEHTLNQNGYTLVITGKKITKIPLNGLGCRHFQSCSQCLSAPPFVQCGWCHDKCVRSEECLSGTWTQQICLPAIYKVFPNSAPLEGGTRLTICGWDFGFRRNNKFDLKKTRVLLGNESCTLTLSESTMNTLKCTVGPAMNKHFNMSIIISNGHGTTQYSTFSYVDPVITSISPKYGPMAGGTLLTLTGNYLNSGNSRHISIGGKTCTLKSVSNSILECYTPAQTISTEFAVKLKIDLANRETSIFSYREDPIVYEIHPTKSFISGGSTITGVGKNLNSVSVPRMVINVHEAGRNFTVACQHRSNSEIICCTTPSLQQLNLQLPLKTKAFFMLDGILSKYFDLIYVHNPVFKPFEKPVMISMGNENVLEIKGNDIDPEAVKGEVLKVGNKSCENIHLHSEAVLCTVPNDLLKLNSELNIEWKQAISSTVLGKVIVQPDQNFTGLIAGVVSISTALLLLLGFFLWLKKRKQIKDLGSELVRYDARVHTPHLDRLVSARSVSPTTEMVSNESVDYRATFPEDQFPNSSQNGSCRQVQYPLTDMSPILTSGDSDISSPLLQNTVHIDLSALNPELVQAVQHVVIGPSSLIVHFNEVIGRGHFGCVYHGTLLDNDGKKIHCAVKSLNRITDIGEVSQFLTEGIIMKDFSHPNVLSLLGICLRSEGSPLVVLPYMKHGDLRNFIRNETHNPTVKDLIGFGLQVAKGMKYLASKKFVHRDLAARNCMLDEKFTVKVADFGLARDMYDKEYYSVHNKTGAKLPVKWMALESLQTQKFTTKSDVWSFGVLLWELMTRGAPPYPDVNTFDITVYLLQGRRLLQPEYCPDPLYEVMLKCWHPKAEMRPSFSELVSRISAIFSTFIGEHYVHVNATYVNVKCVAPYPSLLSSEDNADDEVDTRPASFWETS
Chain of Hepatocyte growth factor receptor (Homo sapiens, UniProt P08581, Y1230H) (P08581 25-1390 Y1230H limits assumed): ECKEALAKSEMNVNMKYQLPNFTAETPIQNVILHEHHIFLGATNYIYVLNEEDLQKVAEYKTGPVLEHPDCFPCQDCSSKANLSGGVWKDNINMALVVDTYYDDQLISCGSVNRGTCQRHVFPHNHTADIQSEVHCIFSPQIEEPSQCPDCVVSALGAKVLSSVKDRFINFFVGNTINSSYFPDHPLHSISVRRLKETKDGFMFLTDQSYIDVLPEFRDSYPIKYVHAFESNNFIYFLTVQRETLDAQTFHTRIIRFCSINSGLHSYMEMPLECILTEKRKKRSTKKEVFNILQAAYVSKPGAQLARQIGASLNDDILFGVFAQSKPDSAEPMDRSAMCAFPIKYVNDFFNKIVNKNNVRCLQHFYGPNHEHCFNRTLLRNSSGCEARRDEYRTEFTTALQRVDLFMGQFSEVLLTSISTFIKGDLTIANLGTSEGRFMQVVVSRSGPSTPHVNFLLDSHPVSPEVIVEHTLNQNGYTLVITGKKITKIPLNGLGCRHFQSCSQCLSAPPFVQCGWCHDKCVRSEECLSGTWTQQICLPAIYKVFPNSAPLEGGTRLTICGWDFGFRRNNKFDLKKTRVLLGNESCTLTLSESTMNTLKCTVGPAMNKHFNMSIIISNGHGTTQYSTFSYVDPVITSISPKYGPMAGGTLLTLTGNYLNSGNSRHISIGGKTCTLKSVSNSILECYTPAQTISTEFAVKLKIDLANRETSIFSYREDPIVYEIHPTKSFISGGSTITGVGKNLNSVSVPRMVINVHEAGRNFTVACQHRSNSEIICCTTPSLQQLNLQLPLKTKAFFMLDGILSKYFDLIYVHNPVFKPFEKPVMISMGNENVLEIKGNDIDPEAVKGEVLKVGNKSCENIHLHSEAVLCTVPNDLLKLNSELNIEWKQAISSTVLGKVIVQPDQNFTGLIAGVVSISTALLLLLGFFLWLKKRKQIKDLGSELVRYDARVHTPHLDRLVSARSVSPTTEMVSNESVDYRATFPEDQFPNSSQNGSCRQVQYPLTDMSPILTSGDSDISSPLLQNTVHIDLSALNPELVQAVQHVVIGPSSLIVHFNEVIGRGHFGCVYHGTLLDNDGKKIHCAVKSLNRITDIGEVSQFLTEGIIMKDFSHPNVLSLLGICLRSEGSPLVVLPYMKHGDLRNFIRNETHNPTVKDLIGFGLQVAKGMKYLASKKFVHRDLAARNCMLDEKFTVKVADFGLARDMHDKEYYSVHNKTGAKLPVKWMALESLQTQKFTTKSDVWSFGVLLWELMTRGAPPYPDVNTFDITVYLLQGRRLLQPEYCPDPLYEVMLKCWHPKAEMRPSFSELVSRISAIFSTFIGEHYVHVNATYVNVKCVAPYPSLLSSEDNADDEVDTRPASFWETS
Chain of Hepatocyte growth factor receptor (Homo sapiens, UniProt P08581, M1250T) (P08581 25-1390 M1250T limits assumed): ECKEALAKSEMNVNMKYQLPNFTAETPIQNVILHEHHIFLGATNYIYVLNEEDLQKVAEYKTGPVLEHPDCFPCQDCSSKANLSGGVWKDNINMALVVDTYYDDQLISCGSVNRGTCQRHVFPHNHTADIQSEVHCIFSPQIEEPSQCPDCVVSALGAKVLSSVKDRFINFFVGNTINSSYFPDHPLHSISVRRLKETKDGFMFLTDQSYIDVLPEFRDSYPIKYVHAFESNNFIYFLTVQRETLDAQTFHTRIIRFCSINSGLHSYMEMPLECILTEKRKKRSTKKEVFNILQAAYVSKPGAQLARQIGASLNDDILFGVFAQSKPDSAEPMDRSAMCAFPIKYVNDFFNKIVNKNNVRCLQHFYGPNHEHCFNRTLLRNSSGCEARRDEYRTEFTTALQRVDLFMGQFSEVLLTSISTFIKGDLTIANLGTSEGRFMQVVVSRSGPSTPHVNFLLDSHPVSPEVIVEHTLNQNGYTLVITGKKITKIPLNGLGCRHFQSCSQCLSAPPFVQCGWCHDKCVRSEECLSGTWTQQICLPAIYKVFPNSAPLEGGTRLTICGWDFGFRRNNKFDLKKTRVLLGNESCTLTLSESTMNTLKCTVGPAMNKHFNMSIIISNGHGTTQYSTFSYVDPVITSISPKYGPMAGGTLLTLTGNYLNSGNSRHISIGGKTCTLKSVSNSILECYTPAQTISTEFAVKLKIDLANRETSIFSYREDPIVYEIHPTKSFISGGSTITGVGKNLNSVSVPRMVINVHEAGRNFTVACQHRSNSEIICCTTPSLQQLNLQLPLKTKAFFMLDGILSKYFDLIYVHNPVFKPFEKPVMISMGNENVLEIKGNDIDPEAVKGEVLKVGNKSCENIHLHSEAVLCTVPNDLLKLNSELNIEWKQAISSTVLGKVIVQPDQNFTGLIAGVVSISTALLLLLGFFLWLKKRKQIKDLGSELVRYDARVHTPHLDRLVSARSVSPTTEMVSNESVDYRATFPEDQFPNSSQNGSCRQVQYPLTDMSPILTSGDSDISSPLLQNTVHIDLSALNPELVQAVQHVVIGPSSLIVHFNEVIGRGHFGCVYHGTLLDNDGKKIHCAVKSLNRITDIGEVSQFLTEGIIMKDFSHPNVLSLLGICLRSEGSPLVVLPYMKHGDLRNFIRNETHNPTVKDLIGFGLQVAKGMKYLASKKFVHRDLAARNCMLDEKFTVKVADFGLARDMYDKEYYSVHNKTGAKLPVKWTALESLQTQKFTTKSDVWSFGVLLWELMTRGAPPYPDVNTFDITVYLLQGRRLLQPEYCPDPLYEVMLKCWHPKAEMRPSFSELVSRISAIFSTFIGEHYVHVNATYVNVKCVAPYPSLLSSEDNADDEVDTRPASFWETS
T2 sequence (P08684 whole entry): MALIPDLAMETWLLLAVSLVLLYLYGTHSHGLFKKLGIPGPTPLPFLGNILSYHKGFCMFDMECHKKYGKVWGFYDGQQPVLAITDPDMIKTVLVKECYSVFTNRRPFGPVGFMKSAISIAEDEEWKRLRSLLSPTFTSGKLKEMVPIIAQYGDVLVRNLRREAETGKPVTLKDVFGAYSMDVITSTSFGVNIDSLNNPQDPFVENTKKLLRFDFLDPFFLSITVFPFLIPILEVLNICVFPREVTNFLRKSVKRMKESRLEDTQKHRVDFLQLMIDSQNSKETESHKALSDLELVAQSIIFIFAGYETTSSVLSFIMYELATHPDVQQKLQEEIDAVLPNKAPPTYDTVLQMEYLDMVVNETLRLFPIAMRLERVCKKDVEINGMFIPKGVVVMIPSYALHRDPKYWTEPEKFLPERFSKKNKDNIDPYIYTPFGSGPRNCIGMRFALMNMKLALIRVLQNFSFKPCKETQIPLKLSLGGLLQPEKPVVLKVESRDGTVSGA
Chain of Cyclin-dependent kinase 9 (P50750 whole entry): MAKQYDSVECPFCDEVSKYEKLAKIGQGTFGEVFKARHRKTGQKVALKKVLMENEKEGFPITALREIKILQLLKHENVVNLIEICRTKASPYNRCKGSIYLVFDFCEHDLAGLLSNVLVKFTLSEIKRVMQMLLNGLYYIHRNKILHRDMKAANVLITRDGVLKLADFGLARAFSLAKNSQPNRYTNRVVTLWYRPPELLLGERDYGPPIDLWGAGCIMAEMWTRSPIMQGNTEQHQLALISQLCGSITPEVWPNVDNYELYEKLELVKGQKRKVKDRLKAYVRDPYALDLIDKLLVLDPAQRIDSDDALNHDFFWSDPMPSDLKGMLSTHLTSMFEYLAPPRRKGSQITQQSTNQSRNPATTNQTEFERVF

Structure (SMILES)	IC50 [1] [µM]	logD [2]	IC50 [3] [µM]	IC50 [4] [µM]	IC50 [5] [µM]	IC50 [6] [µM]	solubility thermodynamic [7] [µM]	solubility thermodynamic [8] [µM]	IC50 [9] [µM]	INH [10] [%/min]	metabolised at 20 min, 5 µM [11] [%]	IC50 [12] [µM]	Papp A→B at 20 µM [13] [nm/s]	Kd [14] [µM]	IC50 [15] [µM]	IC50 [16] [µM]	bioavailability [17] [%]
CCN(CC)CCNC(=O)Nc1nc2ccc(Sc3nnc4ccc(-c5ccc(F)cc5)nn34)cc2s1	0.864	4.15	0.148	0.071	0.01	0.033	< 1	1000	0.003								
O=C(NCCN1CCOCC1)Nc1nc2ccc(Sc3nnc4ccc(NC5CCCCC5)nn34)cc2s1	0.139						< 2		0.001	-9.1	38	2.9					
CCCCOc1ccc2nnc(Sc3ccc4nc(NC(=O)NCCN5CCOCC5)sc4c3)n2n1	0.14						< 2		0.005	-11.3	23	8.7	7				
O=C(NCCN1CCOCC1)Nc1nc2ccc(Sc3nnc4ccc(NC5CCOCC5)nn34)cc2s1	0.217						89 (≈ 49.5 µg/mL)		0.001	-14.2	39	> 40	2				
O=C(NCCN1CCOCC1)Nc1nc2ccc(Sc3nnc4ccc(OC5CCCCCC5)nn34)cc2s1	0.407						< 2		0.015	-11.6	36	14	20				
O=C(Nc1nc2ccc(Sc3nnc4ccc(-c5ccc(F)cc5)nn34)cc2s1)OCCN1CCOCC1	> 10	4.1	6.52		0.025	0.095	8 (≈ 4.41 µg/mL)	245	0.045								
O=C(NCCN1CCOCC1)Nc1nc2ccc(Sc3nnc4cccnn34)cc2s1	4.8						70 (≈ 32 µg/mL)	1070	0.029	-2.3	11	34		0.012			
Nc1nc2ccc(Sc3nnc4ccc(-c5ccc(F)cc5)nn34)cc2s1	> 10	> 4.6	9	0.245	0.043	0.081		44	0.01								
O=C(NCCN1CCOCC1)Nc1nc2ccc(Sc3nnc4ccc(NC5CC5)nn34)cc2s1	0.274						< 2		0.001	-3.8	26	0.2					
O=C(NCCN1CCOCC1)Nc1nc2ccc(Sc3nnc4ccc(Oc5ccccc5)nn34)cc2s1	0.174						< 2		0.002	-12.8	32	7.9	8				
CCOc1ccc2nnc(Sc3ccc4nc(NC(=O)NCCN5CCOCC5)sc4c3)n2n1	0.643						5 (≈ 2.5 µg/mL)	460	0.003	-13.1	51	4					
O=C(CC1CC1)Nc1nc2ccc(Sc3nnc4ccc(-c5ccc(F)cc5)nn34)cc2s1	> 10	> 4.6	> 10	0.128	0.013	0.022	< 2		0.004								
COC(=O)Nc1nc2cc(OS(=O)(=O)c3c(Cl)cccc3Cl)ccc2[nH]1									0.023						1.2	2.7	
O=C(CCCN1CCOCC1)Nc1nc2ccc(Sc3nnc4ccc(-c5ccc(F)cc5)nn34)cc2s1	1.17	4.3	0.318	0.093	0.002	0.012		96	0.006								
O=C(NCCN1CCOCC1)Nc1nc2ccc(Sc3nnc4ccc(Oc5cccc(F)c5)nn34)cc2s1	0.056						< 2		0.003	-12.2	16	2	8				
Fc1ccc(-c2ccc3nnc(Sc4ccc5nc(NCCN6CCOCC6)sc5c4)n3n2)cc1	> 10	4.1	0.835	0.455	0.013	0.045	< 1	543	0.02								
O=C(Nc1nc2ccc(Sc3nnc4ccc(-c5ccc(F)cc5)nn34)cc2s1)C1CC1	0.883	4.7	0.061	0.013	0.004	0.007	< 1	64	0.003								
CCNc1nc2ccc(Sc3nnc4ccc(-c5ccc(F)cc5)nn34)cc2s1	> 10	> 4.6	> 10	0.417	0.015	0.042	< 2.5		0.015								
O=C(NCCN1CCOCC1)Nc1nc2ccc(Sc3nnc4ccc(-c5cccc(F)c5)nn34)cc2s1	0.14						32 (≈ 17.6 µg/mL)	1170	0.01	-8.2	24	1.8	4	0.0087			
CCN1CCC(CCNC(=O)Nc2nc3ccc(Sc4nnc5ccc(-c6cccs6)nn45)cc3s2)CC1	0.023	3.9			0.029	0.0027	< 2		0.002								
COCCNC(=O)Nc1nc2cc(OS(=O)(=O)c3c(F)cccc3F)ccc2[nH]1									0.005						0.006		
O=C(NCCN1CCOCC1)Nc1nc2ccc(Sc3nnc4ccc(OC5CCCC5)nn34)cc2s1	0.216						< 2		0.006	-5.5	29	31	26				12
